This is an account of results in article PMC4245176 (Journal of Chemical Information and Modeling, 2014).

What is called Kd is the free concentration of one partner at which half of the binding sites on the other are occupied at equilibrium, for simple one-to-one binding. High values mean weaker binding, low ones tighter binding.

Entries after “also recorded” stand apart in the source; their conditions may differ.

For one data set, the system named is HIV-1_89BZ167. As to the kind of experiment: PBMC-based HIV-1 replication assay. The data set is classed as cell-based. As to conditions: HIV-1 replication in primary human PBMCs. The method, boiled down: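 Fresh human PBMCs from HIV-1/HBV-seronegative donors were stimulated with 4 μg/mL PHA for 48–72 h and kept in 20 U/mL rhIL-2. Cells from ≥2 donors were pooled at 5 × 10^4 cells/well and infected with 89BZ167 (subtype B, CXCR4-tropic) at MOI ≅0.1 with nine compound concentrations (triplicate wells) for 7 days. Supernatant RT activity gave infection as % of compound-free control, from which IC50 was derived.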

Data set [1] concerns peripheral blood mononuclear cells (PBMCs). Description: MTS cytotoxicity assay in PBMCs. The class given is cell-based, human. Particulars: up to the highest test concentration of 100 μM. The method, boiled down:
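Cytotoxicity was read by MTS addition alongside the 7-day HIV-1 infection of pooled PHA/IL-2-stimulated human PBMCs (5 × 10^4 cells/well, nine compound concentrations, triplicate wells). The maximum concentration tested was 100 μM. CC50 is the half-maximal cytotoxic concentration. TI = CC50/IC50, with IC50 taken from the RT-based antiviral readout against 89BZ167.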
For orientation: Tetrazolium assays rely on reduction of a dye to a coloured formazan, in cell work by metabolically active cells.

The next data set addresses HIV-1NL4-3 CA protein (Human immunodeficiency virus type 1 group M subtype B, UniProt P12493). As to the kind of experiment: SPR direct binding to immobilized CA. The method, boiled down: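 CA was amine-coupled at 100 μg/mL in sodium acetate pH 4.5 onto an EDC/sulfo-NHS-activated GLH chip, with a nonspecific-antibody reference surface. A 10 mM DMSO stock of test compound was serially diluted 2-fold to 18.75–300 μM in PBS-T pH 7.4 with 5% DMSO. One-shot kinetics ran at 100 μL/min, 2 min association and 2 min dissociation. Buffer and reference responses were subtracted, and data were fitted to a 1:1 model.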

The target of the next data set is HIV-1 CA Ile37Ala (Human immunodeficiency virus type 1 group M subtype B, UniProt P12493, I169A). As to the kind of experiment: SPR binding site analysis, mutant CA. As to conditions: 50 μM compound, equilibrium response normalized to theoretical Rmax. The method, boiled down: (§1)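 Wild-type and Ala-mutant CA were amine-coupled to a GLH chip at 100 μg/mL in sodium acetate pH 4.5, after EDC (0.2 M)/sulfo-NHS (0.05 M) activation for 5 min at 25 °C, then capped with 1 M ethanolamine pH 8.0. Test compound was injected at 100 μL/min with a 2 min association. Rmax assumed 1:1 per surface. Responses from 12 replicate injections per surface were analysed.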
(In general: In SPR one partner is held on a chip, and binding of the other changes the refractive index at the surface.)

The target of another data set is HIV-1 CA Lys170Ala (Human immunodeficiency virus type 1 group M subtype B, UniProt P12493, K302A). As to the kind of experiment: SPR binding site analysis, mutant CA. Particulars: 50 μM compound, equilibrium response normalized to theoretical Rmax. A digest of the protocol:
as §1

The target in a further data set is HIV-1 CA Asn139Ala (Human immunodeficiency virus type 1 group M subtype B, UniProt P12493, N271A). As to the kind of experiment: SPR binding site analysis, mutant CA. As to conditions: 50 μM compound, equilibrium response normalized to theoretical Rmax. The method, boiled down:
as §1

Another data set concerns the target HIV-1 CA Gln179Ala (Human immunodeficiency virus type 1 group M subtype B, UniProt P12493, Q311A). As to the kind of experiment: SPR binding site analysis, mutant CA. Particulars: 50 μM compound, equilibrium response normalized to theoretical Rmax. A digest of the protocol: as §1
The next data set deals with HIV-1 CA Ser41Ala (Human immunodeficiency virus type 1 group M subtype B, UniProt P12493, S173A). Description: SPR binding site analysis, mutant CA. Particulars: 50 μM compound, equilibrium response normalized to theoretical Rmax. A digest of the protocol:
as §1

Another data set concerns the target HIV-1 CA Pro38Ala (Human immunodeficiency virus type 1 group M subtype B, UniProt P12493, P170A). Description: SPR binding site analysis, mutant CA. Particulars: 50 μM compound, equilibrium response normalized to theoretical Rmax. The method, boiled down: as §1
A further data set has as its target HIV-1 CA Arg173Ala (Human immunodeficiency virus type 1 group M subtype B, UniProt P12493, R305A). Description: SPR binding site analysis, mutant CA. Particulars: 50 μM compound, equilibrium response normalized to theoretical Rmax. The method, boiled down: as §1

`O=[N+]([O-])c1cccc(-c2nc3c4cc(I)ccc4c4ccccc4c3[nH]2)c1` [Compound 34, 5-iodo-2-(3-nitrophenyl)-1H-phenanthro[9,10-d]imidazole]: the “improvement in antiviral potency over I-XW-053 (compound 1)” value in the data set with HIV-1_89BZ167 came to 11 fold. For the same molecule, the “toxicity / viability of PBMCs” value in data set [1] is “no toxicity; also recorded: not toxic”. This molecule also displayed a Kd on HIV-1NL4-3 CA protein of 11.8 ± 4.7 µM. For the same molecule, the “effect of mutation on compound binding versus wild-type CA” value is recorded as “no effect” at HIV-1 CA Ile37Ala; “loss of favorable interactions; also recorded: major effect” on HIV-1 CA Lys170Ala; “no effect” at HIV-1 CA Asn139Ala; “loss of favorable interactions” at HIV-1 CA Gln179Ala; “loss of favorable interactions” on HIV-1 CA Ser41Ala; “increase the interaction” on HIV-1 CA Pro38Ala. Further, the “effect of mutation on compound binding versus wild-type CA” value on HIV-1 CA Arg173Ala was “increase the interaction”.
